Measurements: article PMC10842363 (Clinical cancer research : an official journal of the …, 2023)
Where two headings read alike, the source gives them in different places.

Assays:
[1] = system: HER2+ tumors, DCCs and metastases; experiment: Sequential Abemaciclib then HC4 treatment in MMTV-HER2 mice; assay type: in vivo, mouse; details: for GADD34 expression in primary tumors / Ki67 staining in primary tumors: 50 mpk daily, 4 weeks
kinases = experiment: KINOMEscan kinase selectivity assay; assay type: binding
Method in brief: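 Competition binding: kinases were T7 phage-tagged (grown in BL21-derived E. coli) or HEK-293-expressed with DNA tags. Incubated with biotinylated-ligand streptavidin beads and test compound (40x DMSO stocks) in SeaBlock/PBS/Tween/DTT buffer, 1 h RT. Eluted with 0.5 μM non-biotinylated ligand (30 min); kinase quantified by qPCR. Selectivity score S = hits/assays at a %Ctrl threshold, mutants excluded.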

[2] = In vivo pharmacokinetic study, single dose; details: IP administration, CD1 female mice
[3] = Repeated dosing tolerability; assay type: in vivo; details: repeated dosing from 30 to 100 mg/kg
[4] = Safety readouts in treated mice; assay type: in vivo
[5] = 28-day oral dosing study in mice; assay type: in vivo; details: oral dosing for 28 days, exposures similar to 50 mpk IP; data not shown
T-HEp3 cells = experiment: T-HEp3 HNSCC PDX i.v. injection, solitary lung DCCs in Balb/c nu/nu mice; assay type: in vivo, human; details: 50 mg/kg for 10 days, started 24 h after i.v. injection
EMT6 cells = experiment: EMT6 syngeneic spontaneous lung metastasis model; assay type: in vivo, Balb/c mice; details: 10 mg/kg
D-HEp3 cells = experiment: Chick chorioallantoic membrane; assay type: in vivo, human; details: 20 μM, 6-day treatment, CAM
MMTV-HER2 cells = experiment: Established metastases after tail vein injection of MMTV-HER2 cells; assay type: in vivo, mouse; details: 50 mg/kg for 2 weeks, started 3 weeks after tail vein injection
[6] = Mammary gland morphology in non-tumor bearing healthy mice; assay type: in vivo; details: 2 weeks
MMTV-HER2 tumors = experiment: Primary tumor growth in MMTV-HER2 females; assay type: in vivo, mouse
SKBR3 cells = experiment: 3D acini culture in Matrigel, SKBR3; assay type: cell-based; details: SKBR3, 2 μM, 10-day treatment
ZR-75-1 cells = experiment: 3D acini culture in Matrigel, ZR-75-1; assay type: cell-based; details: ZR-75-1, 2 μM, 10-day treatment
GADD34 [7] = details: MCF10A breast pre-malignant cells
GADD34 [8] = details: E0771 luminal B breast cancer cells
PERK [9] = biological target: T1, PERK (Homo sapiens, UniProt Q9NZJ5); details: MCF10A cells overexpressing HER2
PERK [10] = biological target: T1, PERK; details: HEK293 cells stimulated with Tunicamycin
MCF10A-HER2 cells [11] = details: MCF10A-HER2 cells treated with HC4
[12] = system: Fv2E-ΔNPERK fusion construct-expressing cell line; details: PERK dimerization induced with AP20187
PERK [13] = biological target: PERK (Mus musculus, UniProt Q9Z2B5); details: 50 mpk IP daily, 2 weeks
[14] = system: HER2+ DCCs and metastases
[15] = system: HER2-driven early lesions in the mammary gland
MCF10A-HER2 cells [16] = system: MCF10A-HER2 cells
HER2 [17] = system: HER2
HER2 [18] = system: HER2; remark: listed apart in the source
HER2 [19] = details: HC4-treated vs control animals
[20] = MCF10A-HER2, 2 μM, +/- EGF 100 ng/ml
[21] = MCF10A-HER2, in presence of Thapsigargin 4 nM

PERK (Mus musculus, UniProt Q9Z2B5), sequence (Q9Z2B5 29-1114): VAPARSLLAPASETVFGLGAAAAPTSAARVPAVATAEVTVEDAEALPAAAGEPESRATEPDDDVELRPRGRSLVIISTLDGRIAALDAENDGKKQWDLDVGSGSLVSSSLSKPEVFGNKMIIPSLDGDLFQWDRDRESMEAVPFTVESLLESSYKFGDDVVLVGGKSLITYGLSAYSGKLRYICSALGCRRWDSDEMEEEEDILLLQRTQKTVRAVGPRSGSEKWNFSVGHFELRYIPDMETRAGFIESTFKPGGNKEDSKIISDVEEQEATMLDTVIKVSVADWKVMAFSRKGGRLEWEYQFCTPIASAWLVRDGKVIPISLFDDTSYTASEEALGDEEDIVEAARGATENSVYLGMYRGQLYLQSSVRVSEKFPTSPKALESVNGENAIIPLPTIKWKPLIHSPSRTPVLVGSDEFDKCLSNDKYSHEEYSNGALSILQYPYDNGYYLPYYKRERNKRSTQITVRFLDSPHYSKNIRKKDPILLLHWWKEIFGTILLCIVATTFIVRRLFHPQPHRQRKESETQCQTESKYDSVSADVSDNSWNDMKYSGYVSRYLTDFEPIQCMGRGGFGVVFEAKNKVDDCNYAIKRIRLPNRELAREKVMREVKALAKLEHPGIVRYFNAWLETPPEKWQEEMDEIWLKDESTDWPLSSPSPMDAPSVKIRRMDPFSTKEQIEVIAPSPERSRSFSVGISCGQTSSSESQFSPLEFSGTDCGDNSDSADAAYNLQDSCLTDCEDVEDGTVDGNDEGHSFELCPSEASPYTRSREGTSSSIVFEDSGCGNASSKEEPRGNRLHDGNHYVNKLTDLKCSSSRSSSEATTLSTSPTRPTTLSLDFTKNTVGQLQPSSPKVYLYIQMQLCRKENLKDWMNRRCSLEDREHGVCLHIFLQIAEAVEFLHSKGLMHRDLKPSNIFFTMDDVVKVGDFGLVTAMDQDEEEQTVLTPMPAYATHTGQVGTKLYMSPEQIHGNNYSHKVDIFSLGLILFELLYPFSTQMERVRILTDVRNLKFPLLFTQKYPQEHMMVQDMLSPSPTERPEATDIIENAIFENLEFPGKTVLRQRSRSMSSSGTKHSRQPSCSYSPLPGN
T1 sequence (Q9NZJ5 30-1116): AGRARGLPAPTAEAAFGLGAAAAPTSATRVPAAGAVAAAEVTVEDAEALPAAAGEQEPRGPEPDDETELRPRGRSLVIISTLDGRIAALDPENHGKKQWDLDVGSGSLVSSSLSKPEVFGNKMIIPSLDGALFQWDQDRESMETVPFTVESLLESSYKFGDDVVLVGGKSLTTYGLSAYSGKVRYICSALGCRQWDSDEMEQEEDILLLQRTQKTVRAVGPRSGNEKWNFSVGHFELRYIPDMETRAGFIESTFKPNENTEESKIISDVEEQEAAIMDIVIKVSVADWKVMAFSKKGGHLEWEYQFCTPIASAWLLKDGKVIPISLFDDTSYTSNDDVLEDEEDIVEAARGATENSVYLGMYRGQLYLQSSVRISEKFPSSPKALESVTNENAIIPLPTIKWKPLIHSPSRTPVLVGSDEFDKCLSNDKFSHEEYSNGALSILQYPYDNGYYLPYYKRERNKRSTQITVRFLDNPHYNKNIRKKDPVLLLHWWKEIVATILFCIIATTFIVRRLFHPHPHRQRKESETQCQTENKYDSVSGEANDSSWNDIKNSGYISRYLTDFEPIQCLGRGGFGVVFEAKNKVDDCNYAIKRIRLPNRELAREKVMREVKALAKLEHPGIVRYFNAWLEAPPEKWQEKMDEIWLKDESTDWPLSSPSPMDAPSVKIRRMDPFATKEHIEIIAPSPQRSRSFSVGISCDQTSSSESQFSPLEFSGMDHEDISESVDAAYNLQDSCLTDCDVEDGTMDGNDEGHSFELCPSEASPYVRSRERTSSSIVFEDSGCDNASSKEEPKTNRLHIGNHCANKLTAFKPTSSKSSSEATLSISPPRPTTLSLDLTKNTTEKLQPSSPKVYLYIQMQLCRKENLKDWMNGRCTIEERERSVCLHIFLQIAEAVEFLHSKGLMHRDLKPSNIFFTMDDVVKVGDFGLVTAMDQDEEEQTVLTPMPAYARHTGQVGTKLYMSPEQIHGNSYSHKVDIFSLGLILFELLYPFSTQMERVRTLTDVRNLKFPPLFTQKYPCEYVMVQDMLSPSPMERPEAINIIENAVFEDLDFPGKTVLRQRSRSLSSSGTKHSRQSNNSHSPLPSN

**Q.** With `CCN1CCN(Cc2ccc(Nc3ncc(F)c(-c4cc(F)c5nc(C)n(C(C)C)c5c4)n3)nc2)CC1` [Abema, Abemaciclib] as the compound, how does the “GADD34 expression in primary tumors” value [1] read?
**A.** increases

**Q.** What about the “Ki67 staining in primary tumors” value [1] of the same compound?
**A.** reduces

**Q.** What about the “Ki67+ solitary DCCs” value ([1]; lung sections) of the same compound?
**A.** almost absent

**Q.** With `Cc1cc(NC(=O)[C@H](O)c2cc(F)cc(F)c2)ccc1-c1cnc(N)c(C(=O)NC(C)C)c1` [HC4] as the compound, how does the “specificity for EIF2AK3 (PERK) over EIF2AK1 (HRI), EIF2AK2 (PKR), EIF2AK4 (GCN2) or HER2” value (kinases; Supplementary Table S3) read?
**A.** high specificity

**Q.** And the “KINOMEscan kinase profiling selectivity” value (kinases; compared to other PERK inhibitors, specifically GSK2656157, even at 10 μM)?
**A.** exceedingly high selectivity

**Q.** And the bioavailability [2]?
**A.** demonstrated bioavailability

**Q.** What about the body weight [3] of the same compound?
**A.** no significant changes

**Q.** And the tolerability [3]?
**A.** well tolerated

**Q.** And the “bone marrow cell homeostasis and peripheral blood white cells (total cell counts)” value ([4]; MMTV-HER2 females, 50 mpk IP daily, two weeks)?
**A.** did not have a significant effect

**Q.** What about the “glucose levels, bone marrow or peripheral blood cell counts, drinking and feeding behavior” value ([4]; non-tumor or cancer bearing mice, doses used) of the same compound?
**A.** did not significantly affect

**Q.** What about the “effects on the pancreas or clinical chemistry (insulin and glucose levels)” value [5] of the same compound?
**A.** no deleterious effects

**Q.** What about the “reduction in the number of solitary HEp3 DCCs in the lung” value (T-HEp3 cells) of the same compound?
**A.** ~ 3 fold

**Q.** What about the primary tumor growth (EMT6 cells; 17 days, not shown) of the same compound?
**A.** without affecting

**Q.** And the “metastatic incidence and multiplicity of lesions per lung/animal” value (EMT6 cells; started 9 days after implanting, 17 days of treatment)?
**A.** strongly inhibited

**Q.** And the “dormant D-HEp3 cells in vivo” value (D-HEp3 cells)?
**A.** eradication

**Q.** What about the “increase in cleaved caspase-3 positive D-HEp3 cells in the nodules” value (D-HEp3 cells) of the same compound?
**A.** 5 fold

**Q.** And the “frequency of already established micro-metastases” value (MMTV-HER2 cells)?
**A.** not affecting

**Q.** And the “macro-metastatic lesion incidence and total metastatic burden” value (MMTV-HER2 cells)?
**A.** strongly reduce

**Q.** What about the “normal branching and morphology of the mammary gland ductal tree” value [6] of the same compound?
**A.** did not affect

**Q.** What about the tumors showing regression (MMTV-HER2 tumors; 2-week window treatment) of the same compound?
**A.** Four

**Q.** And the “DNA fragmentation (TUNEL staining) in tumor sections” value (MMTV-HER2 tumors; 50 mpk daily, two weeks)?
**A.** significant increase

**Q.** What about the “median final tumor volume” value (MMTV-HER2 tumors; 50 mpk daily, two weeks) of the same compound?
**A.** significant decrease

**Q.** And the tumor growth (MMTV-HER2 tumors; overt tumors, 50 mpk daily, two weeks)?
**A.** reduced growth rate

**Q.** And the “levels of proliferation (phospho-histone H3 IHC) in tumors” value (MMTV-HER2 tumors; vehicle- vs HC4-treated tumors)?
**A.** not different

**Q.** And the “levels of apoptosis (cleaved caspase-3)” value (SKBR3 cells)?
**A.** significantly increased

**Q.** And the “levels of apoptosis (cleaved caspase-3)” value (ZR-75-1 cells)?
**A.** significantly increased

**Q.** And the “GADD34 expression in primary tumors” value [1]?
**A.** completely erased

**Q.** What about the “Ki67 staining in primary tumors” value [1] of the same compound?
**A.** does not dramatically affect

**Q.** And the “thapsigargin induced GADD34 expression” value (GADD34 [7])?
**A.** completely eliminated

**Q.** What about the “thapsigargin induced GADD34 expression” value (GADD34 [8]) of the same compound?
**A.** completely eliminated

**Q.** And the “P-PERK (P-T980) levels” value (PERK [9])?
**A.** effectively decreased

**Q.** And the “P-PERK (P-T980) levels” value (PERK [10])?
**A.** effectively decreased

**Q.** And the “sensitivity to low dose thapsigargin treatment” value (MCF10A-HER2 cells [11])?
**A.** sensitive

**Q.** What about the “rescue of pro-apoptotic function of strong PERK activation” value [12] of the same compound?
**A.** fully rescued

**Q.** And the “P-PERK inhibition in pancreatic tissue, especially pancreatic islets” value (PERK [13]; IHC)?
**A.** only partial inhibition

**Q.** What about the “P-PERK and P-eIF2α levels by IHC” value (PERK [13]; mammary gland ducts and pancreatic tissue) of the same compound?
**A.** significant decrease

**Q.** And the “decrease in P-PERK levels by western blot” value (PERK [13]; tumor lysates)?
**A.** around 50%

**Q.** What about the area of macro-metastases ([14]; 50 mpk IP daily, two weeks) of the same compound?
**A.** not accompanied by a significant effect

**Q.** What about the “number and incidence of lung macro-metastases (>100 cells)” value ([14]; 50 mpk IP daily, two weeks) of the same compound?
**A.** reduced

**Q.** And the “number of DCCs in bone marrow” value ([14]; 50 mpk IP daily, two weeks)?
**A.** significantly decreased

**Q.** And the “number of P-Rb positive solitary DCCs in lung” value ([14]; 50 mpk IP daily, two weeks)?
**A.** not affecting

**Q.** What about the “number of lung micro-metastases (2-100 cells)” value ([14]; 50 mpk IP daily, two weeks) of the same compound?
**A.** significant decrease

**Q.** And the “number of non-proliferating (P-Rb negative) single DCCs in lung” value ([14]; 50 mpk IP daily, two weeks)?
**A.** significantly reduced

**Q.** And the “HER2+ circulating tumor cells in blood” value ([14]; vehicle vs HC4-treated animals)?
**A.** no significant differences

**Q.** And the “mammary glandular architecture (ductal branching)” value ([15]; 24-week-old MMTV-HER2 females, 50 mpk, 2 weeks)?
**A.** less dense branching

**Q.** What about the “cytokeratin 8/18 expression in the luminal layer” value ([15]; 50 mpk, 2 weeks) of the same compound?
**A.** increased expression

**Q.** What about the “number of occluded hyperplasias and DCIS-like lesions relative to vehicle” value ([15]; 50 mpk, 2 weeks) of the same compound?
**A.** less than half

**Q.** And the “hollow lumen mammary gland ducts, share of structures” value ([15]; around 20 % in control females)?
**A.** more than 60%

**Q.** What about the “levels of proliferation (phospho-histone H3)” value (MCF10A-HER2 cells [16]; 3D acini cultures, 2 μM, cell line not given) of the same compound?
**A.** did not detect a significant change

**Q.** And the “levels of apoptosis (cleaved caspase-3)” value (MCF10A-HER2 cells [16]; MCF10A-HER2, 2 μM, 10-day treatment)?
**A.** significantly increased

**Q.** And the “P-AKT, P-S6 and P-ERK1/2 levels” value (HER2 [17]; [20])?
**A.** downregulation

**Q.** And the “basal and EGF-induced levels of P-EGFR and P-HER2” value (HER2 [17]; [20])?
**A.** decreased

**Q.** What about the “levels of P-HER2 and P-AKT” value (HER2 [17]; [21]) of the same compound?
**A.** decrease

**Q.** And the “molecular weight of phosphorylated HER2 protein” value (HER2 [17]; [21])?
**A.** lower molecular weight

**Q.** What about the “total HER2 levels or heterodimerization with EGFR” value (HER2 [17]; surface biotinylation and co-immunoprecipitation, data not shown) of the same compound?
**A.** No obvious effect

**Q.** And the “endocytosed phospho- and total HER2” value (HER2 [18]; MCF10A-HER2, reversible surface biotinylation)?
**A.** clearly increased

**Q.** And the “abundance of P-HER2 and total HER2 in the cell surface” value (HER2 [18]; MCF10A-HER2, not shown)?
**A.** did not significantly alter

**Q.** What about the “P-HER2 levels in tumors (area and intensity score)” value (HER2 [19]) of the same compound?
**A.** significantly lower
